Drawing on the array DNA melting data of Ke et al. (doi:10.1101/2024.01.08.574731), this text covers Tm and folding enthalpy for 73 sequences.

A short description of data set [1]: melting temperature; fluorescence melt of hairpins on a sequencing array, two-state fit, raised by 9.35 °C to match UV melts. As to conditions: sodium 0.088 M. The method in brief:
(§1)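 Cy3 fluorescence of library hairpins on a sequenced MiSeq flow cell, with annealed Cy3 and quencher oligos, was imaged in 50 mM Na-HEPES pH 8.0, 25 mM NaCl in 2.5 °C steps up to 60 °C. Signals were normalised to pre-quench Cy3 and to control variants. Melting temperature and folding enthalpy came from bootstrapped two-state fits, inverse-variance combined over four replicates. Fitted temperatures were raised by 9.35 °C to match UV melts.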

Data set [2] in a line: folding enthalpy; higher = less favourable; fluorescence melt of hairpins on a sequencing array, two-state fit. To be noted: sodium 0.088 M. The method in brief:
as §1

GTGCCTGGAAACAGGTAC ((.((((....)))).)): in data set [1], the Tm was found to be 53.6 °C. The folding enthalpy in data set [2] was -32.7 kcal/mol.
On the same counts, the results for GTGCGACGAAAGTCACAC (((.(((....))).))) are 54.3 °C and -43.9 kcal/mol.
On the same counts, the results for GTGCGAGGAAACTCGCGC (.(((((....))))).) are 66.2 °C and -18.2 kcal/mol.
For GTGCGCGAAAGCGGTCAC ((((((....)))..))) the same measures were 43.5 °C and -14.1 kcal/mol.
In the case of GTGCGCGAAAGCGTGCAC ((((((....)))..))), the Tm in data set [1] is 59.3 °C. Also, the folding enthalpy in data set [2] was -17.3 kcal/mol.
On the same counts, the results for GTGCGCGGAAACGCGTAC ((.((((....)))).)) are 65.5 °C and -20.1 kcal/mol.
On the same counts, the results for GTGCGCTCGAAAGAGCAC (((..(((....)))))) are 59.9 °C and -14.1 kcal/mol.
For GTGCGGACGAAAGTCCAC (((..(((....)))))) the same measures were 60.9 °C and -12 kcal/mol.
For GTGCGGGGAAACCCGCGC (.(((((....))))).), in data set [1], the Tm was 67.2 °C. Further, in data set [2], the folding enthalpy is -16.1 kcal/mol.
For GTGCGGGGAAACCCGTGC (..((((....))))..) the same measures were 53.8 °C and -19.2 kcal/mol.
For GTGCGGTCGAAAGACCAC (((..(((....)))))) the same measures were 57.5 °C and -13.3 kcal/mol.
For GTGCGTCCGAAAGGACAC (((..(((....)))))) the same measures were 60.4 °C and -9.8 kcal/mol.
Take GTGCGTCGAAAGACTCAC (((.(((....))).))): the Tm in data set [1] was determined as 49.6 °C. Also, in data set [2], the folding enthalpy was -40.2 kcal/mol.
For the sequence GTGCGTGGAAACATGCAC ((((.((....)).)))), the Tm in data set [1] was determined as 58.4 °C. In addition, in data set [2], the folding enthalpy is -48.5 kcal/mol.
For GTGCTCGAAAGAGAACAC ((((((....)))..))) the same measures were 44.5 °C and -19.6 kcal/mol.
In the case of GTGCTCGAAAGAGACAC ((((((....))).))), the Tm in data set [1] was 47.3 °C. The folding enthalpy in data set [2] was -22.4 kcal/mol.
Consider GTGCTCGAAAGAGGGCAC ((((((....)))..))), for which the Tm in data set [1] amounted to 48.9 °C. Besides, the folding enthalpy in data set [2] was -22.9 kcal/mol.
For GTGCTCGAAAGAGTCAC ((((((....))).))) the same measures were 49.7 °C and -26.7 kcal/mol.
On the same counts, the results for GTGCTCGCGAAAGCGCAC (((..(((....)))))) are 49.2 °C and -17.4 kcal/mol.
For GTGCTGAAAAGCAC (((((....))))) the same measures were 66 °C and -28.1 kcal/mol.
As for GTGCTGCGAAAGCATCAC (((.(((....))).))), the Tm in data set [1] came out at 52 °C. The folding enthalpy in data set [2] is -31.9 kcal/mol.
GTGCTGGGAAACCGGCAC ((((.((....)).)))): the Tm in data set [1] was 61 °C. The folding enthalpy in data set [2] was -41.1 kcal/mol.
On the same counts, the results for GTGCTGTCGAAAGACCAC (((..(((....)))))) are 45.4 °C and -13.1 kcal/mol.
On the same counts, the results for GTGCTTCGAAAGAACCAC (((.(((....))).))) are 34.8 °C and -27.8 kcal/mol.
On the same counts, the results for GTGCTTGGAAACGAGCAC (((((.(....).))))) are 55.5 °C and -40.1 kcal/mol.
GTGCTTTCGAAAGAACAC (((..(((....)))))): the Tm in data set [1] worked out at 36.7 °C. Further, the folding enthalpy in data set [2] is -19.8 kcal/mol.
On the same counts, the results for GTGGAAGGAAACTCCCAC ((((.((....)).)))) are 38.6 °C and -36.2 kcal/mol.
For GTGGAAGGAAACTTCTGC (..((((....))))..) the same measures were 34.1 °C and -14.4 kcal/mol.
On the same counts, the results for GTGGACCCGAAAGGGCAC (((..(((....)))))) are 49.3 °C and -16.6 kcal/mol.
As for GTGGACGAAAGTCCGCAC ((((((....)))..))), the Tm in data set [1] turned out to be 55.7 °C. In data set [2], the folding enthalpy was -11.8 kcal/mol.
On the same counts, the results for GTGGACGAAAGTCGGCAC ((((((....)))..))) are 39.8 °C and -15.5 kcal/mol.
For GTGGACGGAAACGTTCGC (.(.(((....))).).) the same measures were 45 °C and -26.6 kcal/mol.
On the same counts, the results for GTGGAGCGAAAGCTACAC (((.(((....))).))) are 68.2 °C and -30.8 kcal/mol.
For GTGGAGCGAAAGCTGCAC (((.(((....))).))), the Tm in data set [1] amounted to 62.4 °C. Further, the folding enthalpy in data set [2] is -34 kcal/mol.
Take GTGGAGGAAACTCCAC ((((((....)))))): in data set [1], the Tm turned out to be 60.1 °C. For the same sequence, the folding enthalpy in data set [2] is -35.2 kcal/mol.
On the same counts, the results for GTGGAGGGAAACCTCCGC (.(((((....))))).) are 56.2 °C and -37.6 kcal/mol.
On the same counts, the results for GTGGATACGAAAGTACAC (((..(((....)))))) are 36.8 °C and -13.5 kcal/mol.
On the same counts, the results for GTGGATGGAAACATCCAC (((((((....))))))) are 65.1 °C and -50.1 kcal/mol.
On to GTGGATGGAAACATCTAC ((.((((....)))).)), for which, in data set [1], the Tm is 46.8 °C. Besides, in data set [2], the folding enthalpy was -31 kcal/mol.
In the case of GTGGATGGAAACATCTGC (..((((....))))..), in data set [1], the Tm stood at 37.6 °C. Besides, the folding enthalpy in data set [2] is -23 kcal/mol.
For GTGGCACGAAAGTGCAC (((.(((....)))))) the same measures were 52.1 °C and -11 kcal/mol.
For GTGGCAGGAAACCGCCAC (((((.(....).))))) the same measures were 55.9 °C and -46.8 kcal/mol.
As for GTGGCAGGAAACTGCTGC (..((((....))))..), in data set [1], the Tm was 44.2 °C. In addition, in data set [2], the folding enthalpy is -17.4 kcal/mol.
On the same counts, the results for GTGGCAGGAAACTGTCGC (.(.(((....))).).) are 45.7 °C and -27.3 kcal/mol.
For GTGGCATCGAAAGATCAC (((..(((....)))))) the same measures were 34.2 °C and -12.8 kcal/mol.
On the same counts, the results for GTGGCCCGAAAGGGCAC (((.(((....)))))) are 62 °C and -10.3 kcal/mol.
For the sequence GTGGCCGAAAGGCAACAC ((((((....)))..))), in data set [1], the Tm is 55.5 °C. In data set [2], the folding enthalpy was -13.3 kcal/mol.
For GTGGCCGAAAGGCCCAC ((((((....))).))) the same measures were 57.5 °C and -10.5 kcal/mol.
On the same counts, the results for GTGGCCGAAAGGCCCCAC ((((((....)))..))) are 38.1 °C and -5.99 kcal/mol.
For GTGGCCGAAAGGCGGCAC ((((((....)))..))) the same measures were 46.7 °C and -13.8 kcal/mol.
As for GTGGCCGAAAGGCTCAC ((((((....))).))), in data set [1], the Tm turned out to be 54.9 °C. The folding enthalpy in data set [2] was -16.2 kcal/mol.
On the same counts, the results for GTGGCCGGAAACAGCCAC (((((.(....).))))) are 54.5 °C and -47.6 kcal/mol.
For GTGGCGCCGAAAGGCCAC (((..(((....)))))) the same measures were 57.8 °C and -13.8 kcal/mol.
On the same counts, the results for GTGGCGGGAAACCGTCGC (.(.(((....))).).) are 50.5 °C and -24.9 kcal/mol.
Consider GTGGCGTCGAAAGACCAC (((..(((....)))))), for which the Tm in data set [1] was 44.5 °C. In addition, in data set [2], the folding enthalpy was -12.9 kcal/mol.
On the same counts, the results for GTGGGCGAAAGCCCCCAC ((((((....)))..))) are 38.7 °C and -7.28 kcal/mol.
For GTGGGCGAAAGCCCTCAC ((((((....)))..))) the same measures were 39.5 °C and -8.43 kcal/mol.
On the same counts, the results for GTGGGCGAAAGCCGCCAC ((((((....)))..))) are 42.3 °C and -13.3 kcal/mol.
Take GTGGGCGAAAGCCTCAC ((((((....))).))): the Tm in data set [1] was 51.9 °C. Besides, the folding enthalpy in data set [2] was -15.5 kcal/mol.
On the same counts, the results for GTGGGCGAAAGCCTGCAC ((((((....)))..))) are 45.3 °C and -12.4 kcal/mol.
With GTGGTACGAAAGTACAC (((.(((....)))))), the Tm in data set [1] amounted to 49.7 °C. In addition, the folding enthalpy in data set [2] was -15 kcal/mol.
On the same counts, the results for GTGGTAGGAAACTATCAC (((.(((....))).))) are 44.4 °C and -28.4 kcal/mol.
For GTGGTCCGAAAGGACAC (((.(((....)))))) the same measures were 53.2 °C and -12.8 kcal/mol.
On the same counts, the results for GTGGTCGAAAGACATCAC ((((((....)))..))) are 34.2 °C and -14.3 kcal/mol.
With GTGGTCGAAAGACGACAC ((((((....)))..))), the Tm in data set [1] turned out to be 47.2 °C. Also, in data set [2], the folding enthalpy was -15.4 kcal/mol.
Consider GTGGTCGAAAGACGTCAC ((((((....)))..))), for which the Tm in data set [1] was determined as 36.2 °C. In data set [2], the folding enthalpy is -13.5 kcal/mol.
For GTGGTCGAAAGACTGCAC ((((((....)))..))), the Tm in data set [1] was determined as 40.8 °C. Besides, in data set [2], the folding enthalpy is -14.7 kcal/mol.
On the same counts, the results for GTGGTCGGAAACAACCAC (((((.(....).))))) are 45.4 °C and -29.4 kcal/mol.
For GTGGTCGGAAACGACTGC (..((((....))))..) the same measures were 49.5 °C and -14.3 kcal/mol.
GTGGTCGGAAACGATCAC (((.(((....))).))): the Tm in data set [1] was 55.7 °C. Further, in data set [2], the folding enthalpy was -44.6 kcal/mol.
On the same counts, the results for GTGGTGACGAAAGTCCAC (((..(((....)))))) are 45.6 °C and -19 kcal/mol.
For GTGGTTGCGAAAGCACAC (((..(((....)))))) the same measures were 42.7 °C and -15.6 kcal/mol.
For the sequence GTGTAAACGAAAGTTCAC (((..(((....)))))), the Tm in data set [1] is 33.7 °C. Further, the folding enthalpy in data set [2] is -18 kcal/mol.
